Sampled rows, rich in hits. Any-hit rate of the full collection: about 2.3%.
TAAR1 antagonist: human TAAR1 antagonism. CHO RD-HGA16 TAAR1, Fluo-8 calcium fluorescence, antagonist. actives 1.5% (n = 360,000). inhibition, % at 3 µM. AID 624466;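 active = inhibition above a per-plate cutoff, the mean inhibition of test compounds on that plate plus 3 SD, cut at about 49% in these data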;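 also: 0% = DMSO plus EC80 beta-PEA response and 100% = DMSO alone without agonist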
Target sequence (Q96RJ0 whole entry, looked up): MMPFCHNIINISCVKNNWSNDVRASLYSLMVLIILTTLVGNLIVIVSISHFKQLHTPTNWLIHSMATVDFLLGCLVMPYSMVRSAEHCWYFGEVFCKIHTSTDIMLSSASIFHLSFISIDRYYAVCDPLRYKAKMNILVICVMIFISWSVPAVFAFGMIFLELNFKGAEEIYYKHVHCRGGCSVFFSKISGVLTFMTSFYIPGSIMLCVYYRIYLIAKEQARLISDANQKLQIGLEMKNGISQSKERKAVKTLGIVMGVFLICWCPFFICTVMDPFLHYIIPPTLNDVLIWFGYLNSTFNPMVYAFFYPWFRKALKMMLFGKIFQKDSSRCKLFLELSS
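Test system – hTAAR1-expressing CHO RD-HGA16 cells, Gα16-coupled · Reagent – β-PEA at EC80 concentration, post-compound challenge · Compound dosing – 3 µM, single point · Timing – 140 s kinetic read after compound, 140 s after agonist · Detection – Fluo-8 intracellular calcium dye fluorescence, real-time kinetic reads · Control set – DMSO and EC80 PEA controls · Repeats – n of 1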
TAAR1 agonist: agonists of human TAAR1. Q96RJ0. CHO RD-HGA16 TAAR1, Fluo-8 calcium fluorescence; vehicle wells 0%, saturating PEA agonist 100%. activation, % at 3 µM. actives 0.99% (n = 360,000). AID 624467;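 active = activation above the mean activation of all test compounds in the run plus 3 SD, cut at about 38% in these data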
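Test system: RD-HGA16 (CHO) cells co-expressing Gα16 and hTAAR1; dosing: one-point dosing at 3 µM (nominal); timing: 17-24 h seeding, 75 min 37 °C dye, 30 min RT; signal: kinetic Fluo-8 calcium fluorescence; read-out basis: % activation relative to PEA EC100 response; controls: DMSO and PEA EC100; replicates: n 1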
V1aR counter: activates human V1a receptor in oxytocin agonist counter-screen. P37288. CHO-V1R cells, Fluo-8 calcium fluorescence, agonist mode; 0% DMSO, 100% 3 nM vasopressin. activation, % at 3 µM. actives 0.25% (n = 320,000). AID 2797;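 active = activation above the mean activation of all tested compounds plus 3 SD, per screening run, cut at about 20% in these data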;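 also: signal is peak over basal fluorescence ratio across a 100 second FLIPR read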
Target sequence (P37288 whole entry, looked up): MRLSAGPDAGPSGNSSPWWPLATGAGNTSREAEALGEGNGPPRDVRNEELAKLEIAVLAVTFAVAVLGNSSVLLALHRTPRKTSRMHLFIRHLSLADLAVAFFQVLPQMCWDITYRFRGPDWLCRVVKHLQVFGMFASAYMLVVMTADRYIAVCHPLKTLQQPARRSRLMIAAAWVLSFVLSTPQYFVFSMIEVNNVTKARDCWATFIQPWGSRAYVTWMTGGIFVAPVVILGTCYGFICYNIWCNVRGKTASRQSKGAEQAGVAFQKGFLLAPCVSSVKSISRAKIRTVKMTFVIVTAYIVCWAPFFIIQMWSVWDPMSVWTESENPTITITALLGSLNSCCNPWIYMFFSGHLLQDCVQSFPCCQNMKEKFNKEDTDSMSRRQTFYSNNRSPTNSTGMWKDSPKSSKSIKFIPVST
OXTR ag: agonists of human oxytocin receptor; CHO-OTR cells, Fluo-8 calcium fluorescence; normalized: DMSO 0%, oxytocin 100%; activation, % at 3 µM; actives 0.32% (n = 320,000); AID 2435;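 active = activation above the mean of all tested compounds plus 3 SD, cutoff set per screening run, cut at about 20% in these data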;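 also: peak over basal fluorescence ratio from a 100 s FLIPR kinetic read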
OXTR potentiate: potentiates the human oxytocin receptor response; activation, % at 3 µM; AID 2445; CHO-OTR cells, Fluo-8 calcium fluorescence, potentiator mode; 0% = oxytocin EC15, 100% = EC100; actives 0.061% (n = 320,000); P30559;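 active = activation above that plate's cutoff, the mean activation of tested compounds plus 3 SD, cut at about 6.6% in these data, passing the limit was not always enough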;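 also: 100% uses oxytocin at 75 nM as the full agonist control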
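Dosing: Single dose, 3.0 µM nominal final compound concentration | Material: Human OTR in CHO cells | Technique: Kinetic Fluo-8 calcium fluorescence | Benchmarks: EC15 oxytocin alone as 0%, 75 nM oxytocin as 100% | Probe or stimulus: Oxytocin at about EC15, sub-maximal agonist stimulus | Incubation: Compound 6 min at room temperature before oxytocin, 100 s read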
TAAR1 ag confirm: confirmation of human TAAR1 agonists | shares compounds with TAAR1 agonist | CHO RD-HGA16 TAAR1, Fluo-8 calcium fluorescence; scaled: DMSO 0%, maximal phenethylamine 100% | activation, % at 3 µM | actives 82% (n = 2,400) | AID 651783;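 active = activation above a cutoff set at the run's mean compound activation plus 3 SD, cut at about 39% in these data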
Ga16 nonsel ag: counter-screen for TAAR1 agonists: nonselective agonists in parental cells | shares compounds with TAAR1 agonist | CHO-Ga16 parental, Fluo-8 calcium fluorescence; normalized to maximal ATP response, DMSO zero | actives 50% (n = 2,400) | activation, % at 3 µM;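 active = activation above the run cutoff, the mean activation over all tested wells plus 3 SD, cut at about 12% in these data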;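 also: 0% = DMSO wells and 100% = maximal ATP response on the peak over basal ratio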
TAAR1 desens: TAAR1 response desensitization, agonist counter-screen; CHO RD-HGA16 hTAAR1, Fluo-8 calcium, beta-PEA response inhibition; inhibition, % at 3 µM; AID 651951; shares compounds with TAAR1 agonist; actives 46% (n = 2,400);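 active = inhibition above the run cutoff, the mean inhibition of all test compounds plus 3 SD, cut at about 49% in these data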;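 also: beta-PEA stimulus applied at its EC80; loss of beta-PEA calcium signal after compound pretreatment read as receptor desensitization; 0% = DMSO with beta-PEA at EC80 and 100% = DMSO alone without agonist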
Ga16 antag count: nonselective Ga16 antagonism, counter-screen. shares compounds with TAAR1 agonist. CHO-Ga16 ATP-induced calcium, Fluo-8 fluorescence. inhibition, % at 3 µM. actives 39% (n = 2,400). AID 651952;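 active = inhibition above the plate's mean compound inhibition plus 3 SD, computed per plate, cut at about 22% in these data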;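 also: 0% = EC80 ATP with DMSO and 100% = DMSO wells without ATP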
Starred values were filed as active, the others as inactive; nt = not tested or not shown.

SMILES | TAAR1 antagonist | TAAR1 agonist | V1aR counter | OXTR ag | OXTR potentiate | TAAR1 ag confirm | Ga16 nonsel ag | TAAR1 desens | Ga16 antag count
CCCCc1c(-c2ccccc2OC)ncn1CCc1ccccc1 | 34 | 61* | nt | nt | nt | 77* | 12* | 66* | 27*
COc1cc(CN2CCC(C(=O)NC(c3ccc(F)cc3)c3ccc4ccccc4n3)CC2)cc(OC)c1 (stereo not given) | -7 | 14 | nt | nt | nt | nt | nt | nt | nt
CCc1ccc(/C=N/Nc2ncnc3nc[nH]c23)cc1 | -25 | -4 | -1 | 0 | -6 | nt | nt | nt | nt
O=C1CCN(C(=O)c2ccccc2)c2ccccc21 | 1 | 3 | nt | nt | nt | nt | nt | nt | nt
CC(=O)N1CCN(S(=O)(=O)c2cccc(C(=O)OCc3ccc(F)cc3)c2)CC1 | 1 | 4 | nt | nt | nt | nt | nt | nt | nt
COc1ccc(NS(=O)(=O)c2cccc(C(=O)NCC3(N4CCOCC4)CCCCC3)c2)cc1 | -8 | 1 | 0 | -1 | -6 | nt | nt | nt | nt
Nc1nc(Cl)cc(NCCc2ccc(O)cc2)n1 | -15 | 14 | 5 | 3 | -11 | nt | nt | nt | nt
Cc1ccc(OC(C)C(=O)N2CCN(c3ccccn3)CC2)cc1 (stereo not given) | -2 | 5 | nt | nt | nt | nt | nt | nt | nt
COCCNc1nc(NCc2ccccc2)nc2ccsc12 | 104* | 153* | nt | nt | nt | 123* | 103* | 107* | 102*
CCn1c(=O)c2cc(C(=O)N(C)c3ccccc3F)sc2c2ccccc21 | 14 | 1 | 3 | -2 | -16 | nt | nt | nt | nt
Cc1nc(NCCc2ccccc2)c2nnn(Cc3ccccc3)c2n1 | 45 | 51* | 0 | -2 | -4 | 77* | 15* | 45 | 2
O=C(C1=C(O)C(=O)N(CCc2ccccc2)C1c1cccnc1)c1ccco1 (stereo not given) | -1 | 47* | 2 | 0 | -10 | 59* | 5 | 4 | -3
CN(C)CCCN(C(=O)c1ccc(S(=O)(=O)N2CCCCCC2)cc1)c1nc2ccc(F)cc2s1 | 16 | 67* | 12 | 6 | -4 | 68* | 30* | 38 | 20
C/C(NCCc1ccccc1)=C1/CCOC1=O | 90* | 91* | nt | nt | nt | 98* | 0 | 88* | 3
CCOc1ccc(-c2c(C(=O)N/N=C/c3ccco3)nnn2-c2nonc2N)cc1 | -13 | 92* | 16 | 6 | -6 | 64* | 49* | 16 | 6
Cc1ccc(C2=NS(=O)(=O)N(C)C(C(=O)NCc3cccs3)=C2)cc1 | 27 | 9 | 3 | 2 | -4 | nt | nt | nt | nt
COc1ccc(CC(=O)NCC(=O)N/N=C/c2ccc(C)o2)cc1 | -17 | 5 | 0 | -1 | 2 | nt | nt | nt | nt
CCOC(=O)c1c(C)[nH]c(C(=O)CN2C(=O)NC(C)(c3ccc(C)cc3)C2=O)c1C (stereo not given) | 9 | 97* | 20 | 19 | -25 | 102* | 50* | 58* | 33*
Nc1nc(N)c2cc(Sc3ccc(Cl)cc3)ccc2n1 | 28 | 60* | nt | nt | nt | 65* | 40* | 56* | 40*
CN(C)S(=O)(=O)Oc1cccc(C(=O)Nc2cccc(Cl)c2)c1 | 48 | 17 | 6 | 9 | -16 | nt | nt | nt | nt
NC(Cc1ccc(F)cc1)c1csc(Nc2cc(Oc3ccccc3)ncn2)n1 (stereo not given) | 44 | 71* | nt | nt | nt | 85* | 36* | 61* | 43*
O=C(CSC1=NS(=O)(=O)c2cc(Cl)ccc2N1)NCCc1ccccc1 | 80* | 104* | -1 | -1 | -10 | 93* | 0 | 86* | 7
O=C(CCc1ccccc1)NCCSCc1c(F)cccc1Cl | 2 | 0 | 1 | -3 | -1 | nt | nt | nt | nt
Cc1onc(-c2ccccc2)c1C(=O)NNC(=S)NC(=O)c1ccc2c(c1)OCO2 | 46 | 89* | 53* | 27* | -19 | 95* | 81* | 52* | 38*
O=C(Nc1ccc(N2CCN(C(=O)c3ccco3)CC2)cc1)c1ccc2c(c1)OCO2 | 12 | 8 | 1 | 0 | -7 | nt | nt | nt | nt
SMILES | TAAR1 antagonist | TAAR1 agonist | V1aR counter | OXTR ag | OXTR potentiate | TAAR1 ag confirm | Ga16 nonsel ag | TAAR1 desens | Ga16 antag count
COc1ccc(C(=O)Nc2ccc(Cl)cc2C(=O)N2CCOCC2)cc1 | -5 | 1 | 1 | 0 | 6 | nt | nt | nt | nt
Cc1ccc(CNC(=O)OC2CC3CC2[C@H]2CCCCN2C3=O)cc1 (stereo not given in full) | -11 | 54* | nt | nt | nt | 0 | 0 | 10 | 13
CC(=O)c1cc2c(cc1NC(=O)Cc1ccsc1)OCO2 | -28 | 7 | -1 | -2 | -4 | nt | nt | nt | nt
Cc1ccnc(NC(=O)Nc2ccc3c(c2)OCO3)c1 | 4 | 47* | 1 | 1 | -5 | 87* | 0 | 66* | 4
COc1cc(C=Nc2cccc([N+](=O)[O-])c2C)ccc1OC(C)=O | -3 | 0 | 0 | 0 | -3 | nt | nt | nt | nt
Cc1nn(CCCC(=O)NCCc2ccccc2)c(=O)c2nn(-c3ccccc3)c(C)c12 | -36 | -1 | 1 | -2 | -2 | nt | nt | nt | nt
Cc1ccc(-n2nnnc2SCC(=O)N2CCCCC2)cc1 | 6 | 11 | -1 | 0 | -1 | nt | nt | nt | nt
CCN(CC)CCc1c(C)[nH]c(C(=O)OCc2ccccc2)c1C | 26 | 71* | 1 | 4 | -1 | 73* | 1 | 74* | 2
Cc1ccc2c(c1)[C@H]1[C@H](CO2)[C@H](c2ccccc2)[C@]2(C)C(=O)N(Cc3ccc(F)cc3)CC(=O)N12 | 34 | 62* | 12 | 11 | -10 | 29 | 19* | 17 | 19
O=C1CC(NCCc2ccccc2)C(=O)N1CCc1ccccc1 (stereo not given) | 10 | 61* | 2 | 1 | 1 | 63* | 3 | 11 | 14
